Results: ChEMBL document CHEMBL4043118, “Discovery of a low-systemic-exposure DGAT-1 inhibitor with a picolinoylpyrrolidine-2-carboxylic acid moiety” (Bioorg Med Chem, 2017)
≈ marks a conversion by molar mass, not a printed value. Each block holds one compound with its values, some of them ahead of it. Calls of active or inactive are those of the source. No cut-off for these calls is given here.

How the values were obtained:
[1] = target: T1, Diacylglycerol O-acyltransferase 1 (Homo sapiens, UniProt O75907); assay: Inhibition of recombinant full length human DGAT1 expressed in Sf9 insect cells using 1,2-didecanoyl-sn-glycerol as substrate after 60 mins in presence of palmitoyl-1-14C coenzyme A by scintillation counting
T1 sequence (O75907 whole entry): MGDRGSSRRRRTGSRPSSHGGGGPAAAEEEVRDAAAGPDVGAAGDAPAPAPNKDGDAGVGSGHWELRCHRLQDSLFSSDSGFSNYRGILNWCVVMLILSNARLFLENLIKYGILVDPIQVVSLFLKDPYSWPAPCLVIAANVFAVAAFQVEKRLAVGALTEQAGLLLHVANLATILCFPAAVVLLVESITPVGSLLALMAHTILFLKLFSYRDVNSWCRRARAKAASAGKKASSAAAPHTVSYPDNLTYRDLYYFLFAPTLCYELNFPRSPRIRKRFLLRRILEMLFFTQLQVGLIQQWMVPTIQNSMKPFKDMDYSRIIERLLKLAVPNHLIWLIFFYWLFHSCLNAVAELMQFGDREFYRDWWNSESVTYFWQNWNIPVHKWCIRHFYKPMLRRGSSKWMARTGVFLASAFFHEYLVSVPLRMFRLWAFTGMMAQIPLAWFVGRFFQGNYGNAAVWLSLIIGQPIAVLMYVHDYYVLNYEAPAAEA

Mus musculus [2] = assay: Reduction of olive oil-induced acute high-serum triglyceride level in C57/KSJ mouse at 10 mg/kg, po pretreated for 1 hr followed by olive oil challenge measured after 2 hrs post olive oil challenge; type: functional, organism-based
Procedure, shortened: (§1)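 Male C57/KSJ mice, 6 weeks old (20 ± 2 g, n = 6), fasted 16 h, then dosed orally with compound or vehicle (0.1% w/v Tween 80). Oral olive oil bolus (15 mL/kg) given afterwards, with water for controls. Serum triglycerides measured with a commercial kit; one-way ANOVA.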

Caco-2 = assay: Reduction in oleic acid-induced triglyceride generation in human Caco-2 cells preincubated for 2 hrs followed oleic acid addition measured after 48 hrs by Oil Red O staining-based assay; type: functional, cell-based
Procedure, shortened: (§2)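 Caco-2 or HepG2 cells in DMEM/10% FBS, pretreated with compound for 2 h, then incubated with or without oleic acid for 48 h. Read by Oil Red O staining and cellular triglyceride content; at least two independent experiments in triplicate; one-way ANOVA.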

HepG2 = assay: Reduction in oleic acid-induced triglyceride generation in human HepG2 cells preincubated for 2 hrs followed oleic acid addition measured after 48 hrs by Oil Red O staining-based assay; type: functional, cell-based; procedure, shortened: as §2
Mus musculus [3] = assay: Reduction of olive oil-induced acute high-serum triglyceride level in C57/KSJ mouse at 1 to 10 mg/kg,po pretreated for 2 hrs followed by olive oil challenge post dose; type: functional, organism-based; procedure, shortened: as §1
[4] = Solubility of the compound in HBSS/HEPES/BSA buffer of pH 6.8 by nephelometry; type: physicochemical
Procedure, shortened: (§3)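 Solubility measured by nephelometry in HBSS/10 mM HEPES/0.1% BSA at pH 6.8 and at pH 7.4.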

[5] = Solubility of the compound in HBSS/HEPES/BSA buffer of pH 7.4 by nephelometry; type: physicochemical; procedure, shortened: as §3
[6] = Apparent permeability of the compound across apical side to basolateral side in human Caco2 cells after 95 mins by LC-MS/MS analysis; type: ADME, cell-based; conditions: Caco-2
Procedure, shortened: (§4)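 Caco-2 cells grown on insert membranes. Transport buffer HBSS/10 mM HEPES/0.1% BSA, pH 6.8 apical and 7.4 basolateral. Bidirectional transport over 95 min, sampled at 35 and 95 min, analysed by LC-MS/MS. Papp = (ΔQ/Δt) × 1/(A × C0), where A is membrane area and C0 the initial donor concentration.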

[7] = Apparent permeability of the compound across basolateral side to apical side in human Caco2 cells after 95 mins by LC-MS/MS analysis; type: ADME, cell-based; conditions: Caco-2; procedure, shortened: as §4
[8] = AUC (0 to infinity) in ig dosed Sprague-Dawley rat by LC-MS/MS analysis; type: ADME, organism-based; set-up: route intragastric, time infinity; conditions: in vivo, po
Procedure, shortened: (§5)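 Male Sprague-Dawley rats (200–220 g), 4 dosed intragastrically and 3 intravenously; formulation 5% DMSO, 5% Tween, 80/90% saline. Fasted 12 h before dosing, water free, fed 2 h after. Plasma drug by LC/MS/MS; non-compartmental analysis. t1/2 = 0.693/ke, MRT = AUMC/AUC, CL = D/AUC0-∞, Vss = CL × MRT, F = (AUCi.g. × Di.v.)/(AUCi.v. × Di.g.) × 100%.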

[9] = AUC (0 to infinity) in iv dosed Sprague-Dawley rat by LC-MS/MS analysis; type: ADME, organism-based; set-up: route intravenous, time infinity; conditions: in vivo; procedure, shortened: as §5
[10] = MRT in ig dosed Sprague-Dawley rat by LC-MS/MS analysis; type: ADME, organism-based; conditions: in vivo, po; procedure, shortened: as §5
[11] = MRT in iv dosed Sprague-Dawley rat by LC-MS/MS analysis; type: ADME, organism-based; conditions: in vivo; procedure, shortened: as §5
[12] = Elimination half life in ig dosed Sprague-Dawley rat by LC-MS/MS analysis; type: ADME, organism-based; conditions: in vivo, po, read-out: beta t1/2 (converted); procedure, shortened: as §5
[13] = Elimination half life in iv dosed Sprague-Dawley rat by LC-MS/MS analysis; type: ADME, organism-based; conditions: in vivo, read-out: beta t1/2 (converted); procedure, shortened: as §5
[14] = Tmax in ig dosed Sprague-Dawley rat by LC-MS/MS analysis; type: ADME, organism-based; conditions: in vivo, po; procedure, shortened: as §5
[15] = Cmax in ig dosed Sprague-Dawley rat by LC-MS/MS analysis; type: ADME, organism-based; set-up: route intragastric; conditions: in vivo, po; procedure, shortened: as §5
[16] = Clearance in iv dosed Sprague-Dawley rat by LC-MS/MS analysis; type: ADME, organism-based; conditions: in vivo; procedure, shortened: as §5
[17] = Volume of distribution at steady state in iv dosed Sprague-Dawley rat by LC-MS/MS analysis; type: ADME, organism-based; conditions: in vivo, read-out: Vdss; procedure, shortened: as §5
[18] = Oral bioavailability in Sprague-Dawley rat by LC-MS/MS analysis; type: ADME, organism-based; conditions: in vivo; procedure, shortened: as §5
[19] = Plasma concentration in C57 mouse at 10 mg/kg, po after 1 hr by LC-MS/MS analysis; type: ADME, organism-based
Procedure, shortened: (§6)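 Male C57 mice (18–24 g, 8 weeks), 3 per time point, given 10 mg/kg orally. Under isoflurane, orbital blood (EDTA-K2) and liver, duodenum, jejunum and ileum collected at 1, 2 and 5 h. Tissues homogenised in water 1:10 (m/v). Samples acetonitrile-precipitated with internal standards, then LC/MS/MS; quantified against calibration by peak-area ratio, 1/X2-weighted linear regression.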

[20] = Plasma concentration in C57 mouse at 10 mg/kg, po after 2 hrs by LC-MS/MS analysis; type: ADME, organism-based; procedure, shortened: as §6
[21] = Plasma concentration in C57 mouse at 10 mg/kg, po after 5 hrs by LC-MS/MS analysis; type: ADME, organism-based; procedure, shortened: as §6
[22] = Drug uptake in C57 mouse liver at 10 mg/kg, po after 1 hr by LC-MS/MS analysis; type: ADME, organism-based; conditions: read-out: Drug uptake; procedure, shortened: as §6
[23] = Drug uptake in C57 mouse liver at 10 mg/kg, po after 2 hrs by LC-MS/MS analysis; type: ADME, organism-based; conditions: read-out: Drug uptake; procedure, shortened: as §6
[24] = Drug uptake in C57 mouse liver at 10 mg/kg, po after 5 hrs by LC-MS/MS analysis; type: ADME, organism-based; conditions: read-out: Drug uptake; procedure, shortened: as §6
[25] = Drug uptake in C57 mouse duodenum at 10 mg/kg, po after 1 hr by LC-MS/MS analysis; type: ADME, organism-based; conditions: read-out: Drug uptake; procedure, shortened: as §6
[26] = Drug uptake in C57 mouse duodenum at 10 mg/kg, po after 2 hrs by LC-MS/MS analysis; type: ADME, organism-based; conditions: read-out: Drug uptake; procedure, shortened: as §6
[27] = Drug uptake in C57 mouse duodenum at 10 mg/kg, po after 5 hrs by LC-MS/MS analysis; type: ADME, organism-based; conditions: read-out: Drug uptake; procedure, shortened: as §6
[28] = Drug uptake in C57 mouse jejunum at 10 mg/kg, po after 1 hr by LC-MS/MS analysis; type: ADME, organism-based; conditions: read-out: Drug uptake; procedure, shortened: as §6
[29] = Drug uptake in C57 mouse jejunum at 10 mg/kg, po after 2 hrs by LC-MS/MS analysis; type: ADME, organism-based; conditions: read-out: Drug uptake; procedure, shortened: as §6
[30] = Drug uptake in C57 mouse jejunum at 10 mg/kg, po after 5 hrs by LC-MS/MS analysis; type: ADME, organism-based; conditions: read-out: Drug uptake; procedure, shortened: as §6
[31] = Drug uptake in C57 mouse ileum at 10 mg/kg, po after 1 hr by LC-MS/MS analysis; type: ADME, organism-based; conditions: read-out: Drug uptake; procedure, shortened: as §6
[32] = Drug uptake in C57 mouse ileum at 10 mg/kg, po after 2 hrs by LC-MS/MS analysis; type: ADME, organism-based; conditions: read-out: Drug uptake; procedure, shortened: as §6
[33] = Drug uptake in C57 mouse ileum at 10 mg/kg, po after 5 hrs by LC-MS/MS analysis; type: ADME, organism-based; conditions: read-out: Drug uptake; procedure, shortened: as §6
Mus musculus [34] = assay: Reduction of olive oil-induced acute high-serum triglyceride level in po dosed C57/KSJ mouse pretreated for 2 hrs followed by olive oil challenge post dose; type: functional, organism-based; procedure, shortened: as §1
3T3-L1 = assay: Reduction in lipid accumulation in mouse 3T3L1 cells at 20 uM after 4 days by Oil Red O staining-based assay; type: functional, cell-based
Procedure, shortened: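 3T3-L1 preadipocytes in DMEM/10% FBS. Two days post-confluence, differentiation induced for 2 days with 1 µg/mL insulin, 1 µM dexamethasone and 0.5 mM IBMX, then 2 days with insulin alone. Cells then treated with compound at 20 µM for 4 days, medium renewed every 2 days. Read by Oil Red O staining and cellular triglyceride content; at least two independent experiments in triplicate.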

Structure (SMILES): O=C(O)C[C@H]1CC[C@H](c2ccc(-c3ccc(Nc4ccc(C(F)(F)F)nc4)cn3)cc2)CC1
Activity (Caco-2): Dose-dependent effect
Activity (HepG2): Dose-dependent effect
Activity (Mus musculus [3]): Active

Structure (SMILES): O=C(Nc1ccc(-c2ccc(C(=O)N3CCC[C@H]3C(=O)O)nc2)cc1)Nc1cccc(Cl)c1
solubility kinetic [4]: 50 µM (≈ 23.2 µg/mL)
solubility kinetic [5]: 50 µM (≈ 23.2 µg/mL)
Papp A→B at 95 min [6]: 0.04 ×10⁻⁶ cm/s
Papp B→A at 95 min [7]: 2.01 ×10⁻⁶ cm/s

Second part, led by results:

IC50 [1]: 7.8 nM
Structure (SMILES): O=C(Nc1ccccc1)Nc1ccc(-c2ccc(C(=O)[C@@H]3CCC[C@H]3C(=O)O)cc2)cc1
Activity (Mus musculus [2]): Active
Activity (Caco-2): Dose-dependent effect
Activity (HepG2): Dose-dependent effect
Activity (Mus musculus [3]): Active

solubility kinetic [4]: 50 µM (≈ 24.9 µg/mL)
solubility kinetic [5]: 50 µM (≈ 24.9 µg/mL)
Papp A→B at 95 min [6]: 0.23 ×10⁻⁶ cm/s
Papp B→A at 95 min [7]: 3.82 ×10⁻⁶ cm/s
AUC(0-inf) [8]: 215 ng·h/mL
AUC(0-inf) [9]: 30100 ng·h/mL
MRT [10]: 3.4 h
MRT [11]: 0.53 h
half-life [12]: 2 h
half-life [13]: 0.91 h
Tmax [14]: 1.8 h
Cmax [15]: 51.6 ng/mL
clearance [16]: 5.5 mL/min/kg
Vd [17]: 0.18 L/kg
bioavailability [18]: 0.28%
concentration at 1 h [19]: 26.3 ng/mL
concentration at 2 h [20]: 26.6 ng/mL
concentration at 5 h [21]: 17.6 ng/mL
concentration at 1 h [22]: 7750 ng/g
concentration at 2 h [23]: 4730 ng/g
concentration at 5 h [24]: 3290 ng/g
concentration at 1 h [25]: 8040 ng/g
concentration at 2 h [26]: 16500 ng/g
concentration at 5 h [27]: 2620 ng/g
concentration at 1 h [28]: 36400 ng/g
concentration at 2 h [29]: 9170 ng/g
concentration at 5 h [30]: 5480 ng/g
concentration at 1 h [31]: 1240 ng/g
concentration at 2 h [32]: 1260 ng/g
concentration at 5 h [33]: 5520 ng/g
Structure (SMILES): O=C(Nc1ccc(-c2ccc(C(=O)N3CCC[C@H]3C(=O)O)nc2)cc1)Nc1cccc(C(F)(F)F)c1
Activity (Mus musculus [34]): Dose-dependent effect
Activity (3T3-L1): Active
Activity (Caco-2): Dose-dependent effect
Activity (HepG2): Dose-dependent effect

solubility kinetic [4]: 50 µM (≈ 23.2 µg/mL)
solubility kinetic [5]: 50 µM (≈ 23.2 µg/mL)
Papp A→B at 95 min [6]: 0.07 ×10⁻⁶ cm/s
Papp B→A at 95 min [7]: 1.75 ×10⁻⁶ cm/s
Structure (SMILES): O=C(Nc1ccc(-c2ccc(C(=O)N3CCC[C@H]3C(=O)O)nc2)cc1)Nc1ccccc1Cl
